This note sets out measurements from ChEMBL document CHEMBL2406932, “Heteroaromatic and aniline derivatives of piperidines as potent ligands for vesicular acetylcholine transporter” (J Med Chem, 2013).

In experiment [1] the test system is PC-12. As to the kind of experiment: Selectivity ratio, ratio of Ki for sigma 2 receptor in rat liver homogenates to Ki for human VAChT expressed in rat PC12 cells. In kind it is cell-based.
Experiment [2] has as its system PC-12. As to the kind of experiment: Selectivity ratio, ratio of Ki for sigma 1 receptor in guinea pig brain homogenates to Ki for human VAChT expressed in rat PC12 cells. Format: cell-based.
Experiment [3] concerns the target T1, Vesicular acetylcholine transporter (Homo sapiens, UniProt Q16572).
T1 sequence (Q16572 whole entry): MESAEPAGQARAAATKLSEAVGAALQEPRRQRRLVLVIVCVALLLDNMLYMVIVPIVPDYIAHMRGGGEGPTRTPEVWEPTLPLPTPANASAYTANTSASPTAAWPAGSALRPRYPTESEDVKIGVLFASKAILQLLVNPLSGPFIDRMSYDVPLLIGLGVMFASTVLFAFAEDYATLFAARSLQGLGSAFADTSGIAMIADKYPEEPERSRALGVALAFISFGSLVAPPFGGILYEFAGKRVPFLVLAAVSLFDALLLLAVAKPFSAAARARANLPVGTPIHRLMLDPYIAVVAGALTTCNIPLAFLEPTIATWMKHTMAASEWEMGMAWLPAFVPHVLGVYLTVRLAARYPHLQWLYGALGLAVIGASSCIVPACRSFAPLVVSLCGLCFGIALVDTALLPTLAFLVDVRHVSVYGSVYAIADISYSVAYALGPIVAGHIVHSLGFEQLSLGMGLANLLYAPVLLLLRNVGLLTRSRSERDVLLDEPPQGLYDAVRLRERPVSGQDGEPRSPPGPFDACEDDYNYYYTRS
The experiment can be described thus: Displacement of (-)-[3H]vesamicol from human VAChT expressed in rat PC12 cell membrane after 20 hrs. In kind it is cell membranes, PC-12.

Experiment [4] in a line: Displacement of [3H]DTG from sigma 2 receptor in rat liver membrane homogenates after 120 mins by scintillation counting analysis. In kind it is cell membranes. Put shortly: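 Rat liver membrane homogenate (~300 µg protein) with ~5 nM [3H]DTG plus 1 µM (+)-pentazocine to block sigma-1 sites, 120 min at room temperature, pH 7.4 Tris buffer. Nonspecific binding taken with 10 µM haloperidol. Filtration and scintillation counting.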

In experiment [5] the target is Sigma non-opioid intracellular receptor 1 (Cavia porcellus, UniProt Q60492). As to the kind of experiment: Displacement of (+)- [3H]pentazocine from sigma 1 receptor expressed in guinea pig brain membrane homogenates by scintillation counting analysis. Format: cell membranes.
[6] abbreviates: tested as the 11C-labelled form.

Chain of Sigma non-opioid intracellular receptor 1 (Q60492 whole entry): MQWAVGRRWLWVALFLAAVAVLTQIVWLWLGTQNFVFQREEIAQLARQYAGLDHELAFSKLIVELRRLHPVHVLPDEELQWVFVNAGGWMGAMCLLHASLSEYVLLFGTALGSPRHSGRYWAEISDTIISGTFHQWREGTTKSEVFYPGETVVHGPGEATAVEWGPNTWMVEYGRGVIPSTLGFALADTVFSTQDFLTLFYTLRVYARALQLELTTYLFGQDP

`CNc1ccc(C(=O)C2CCN([C@H]3Cc4ccccc4C[C@@H]3O)CC2)cc1`: the Ratio Ki with PC-12 [1] (setting [6]) amounted to 14700; with PC-12 [2] (setting [6]), 1270.

By Ki is commonly meant the equilibrium dissociation constant of an inhibitor or competing ligand from its target. Read a high Ki as lower affinity. In experiment [3], `O=C(c1cccs1)C1CCN([C@@H]2Cc3ccccc3C[C@H]2O)CC1` (racemic) came in with a Ki of 0.005 µM.

As for `O=C(c1ccccc1)C1CCN([C@@H]2Cc3ccccc3C[C@H]2O)CC1` (racemic), the Ratio Ki was determined as 74 in the experiment on PC-12 [1] and 51 in the experiment with PC-12 [2]. This molecule displayed a Ki in experiment [4] of 0.32 µM.

Turning to `Nc1cccc2c1C[C@@H](N1CCC(C(=O)c3cccnc3)CC1)[C@H](O)C2` (racemic), the figures for the Ratio Ki in the experiment on PC-12 [1] and with PC-12 [2] were 43 and 170, respectively. Also, the Ki was 20.3 µM in experiment [5], 0.118 µM in experiment [3] and 5.08 µM in experiment [4].

Regarding `O=C(c1cncc(F)c1)C1CCN([C@@H]2Cc3ccccc3C[C@H]2O)CC1` (racemic), the Ratio Ki in the experiment on PC-12 [1] worked out at 170; with PC-12 [2] it was 70. For the same molecule, the results for the Ki in experiment [5] and in experiment [4] were 0.709 µM and 1.69 µM, respectively.

Turning to `Cn1ccc(C(=O)C2CCN([C@@H]3Cc4ccccc4C[C@H]3O)CC2)cc1=O` (racemic), the Ratio Ki in the experiment on PC-12 [1] is 32; in the experiment on PC-12 [2], 51. The Ki came out at 3.35 µM in experiment [5] and 2.12 µM in experiment [4].

For the molecule `Cn1c(C(=O)C2CCN([C@@H]3Cc4ccccc4C[C@H]3O)CC2)cccc1=O` (racemic), the values for the Ratio Ki in the experiment on PC-12 [1] and in the experiment with PC-12 [2] were 18 and 12, respectively. Also, the Ki in experiment [5] turned out to be 2.16 µM; in experiment [4] it was 3.34 µM.

On to `O=C(c1ccc(F)nc1)C1CCN([C@@H]2Cc3ccccc3C[C@H]2O)CC1` (racemic), for which the Ratio Ki in the experiment with PC-12 [1] was found to be 67; with PC-12 [2] it was 26. In addition, the values for the Ki in experiment [5] and in experiment [4] were 0.682 µM and 1.75 µM, respectively.

As to `O=C(c1cccnc1F)C1CCN([C@@H]2Cc3ccccc3C[C@H]2O)CC1` (racemic), the Ratio Ki with PC-12 [1] was determined as 280. For the same molecule, the Ki in experiment [5] came to 1.3 µM; in experiment [4] it was 3.53 µM.

Regarding `CN(C)c1ccc(C(=O)C2CCN([C@@H]3Cc4ccccc4C[C@H]3O)CC2)cc1` (racemic), the results for the Ratio Ki with PC-12 [1] and in the experiment on PC-12 [2] were 4400 and 44, respectively. Besides, the values for the Ki in experiment [5] and in experiment [4] were 0.0409 µM and 4.08 µM, respectively.

In the case of `CNc1ccc(C(=O)C2CCN([C@@H]3Cc4ccccc4C[C@H]3O)CC2)cc1` (racemic), the figures for the Ratio Ki in the experiment with PC-12 [1] and with PC-12 [2] were 2000 and 100, respectively. In addition, the Ki in experiment [5] was determined as 0.305 µM; in experiment [4], 6.18 µM.

On to `O=C(c1ccc(OCCF)nc1)C1CCN([C@@H]2Cc3ccccc3C[C@H]2O)CC1` (racemic), for which the values for the Ratio Ki with PC-12 [1] and with PC-12 [2] were 49 and 56, respectively. Further, the Ki worked out at 2.12 µM in experiment [5] and 1.86 µM in experiment [4].

For `O=C(c1ncccc1OCCF)C1CCN([C@@H]2Cc3ccccc3C[C@H]2O)CC1` (racemic), the Ratio Ki in the experiment on PC-12 [1] was 4; in the experiment with PC-12 [2], 260. Also, the Ki in experiment [5] worked out at 20 µM; in experiment [4], 0.303 µM.

For `Cn1cccc1C(=O)C1CCN([C@@H]2Cc3c(N)cccc3C[C@H]2O)CC1` (racemic), the Ratio Ki with PC-12 [1] amounted to 180; with PC-12 [2] it was 200. Besides, the Ki in experiment [5] was 7.66 µM; in experiment [4], 6.99 µM.

Regarding `Cc1ccc(C(=O)C2CCN([C@@H]3Cc4c(N)cccc4C[C@H]3O)CC2)cn1` (racemic), the Ki was 0.048 µM in experiment [3] and 27.5 µM in experiment [4].

With `COc1ccc(C(=O)C2CCN([C@@H]3Cc4c(N)cccc4C[C@H]3O)CC2)cn1` (racemic), the Ratio Ki with PC-12 [1] was 220; in the experiment with PC-12 [2] it was 120. Further, the Ki in experiment [5] was 5.68 µM; in experiment [3], 0.0233 µM; in experiment [4], 10.8 µM.

In the case of `Cn1cccc1C(=O)C1CCN([C@@H]2Cc3cccc(N)c3C[C@H]2O)CC1` (racemic), the Ratio Ki was 4.9 with PC-12 [1] and 4 in the experiment on PC-12 [2]. For the same molecule, the figures for the Ki in experiment [5] and in experiment [4] were 9.24 µM and 11.4 µM, respectively.

Regarding `Cn1cccc1C(=O)C1CCN([C@@H]2Cc3ccccc3C[C@H]2O)CC1` (racemic), the Ratio Ki with PC-12 [1] came to 140; in the experiment on PC-12 [2] it was 71. Also, the Ki in experiment [5] amounted to 1.3 µM; in experiment [4], 2.55 µM.

For the molecule `Cn1ccc(C(=O)C2CCN([C@@H]3Cc4ccccc4C[C@H]3O)CC2)c1` (racemic), the Ki came out at 3.04 µM in experiment [5] and 7.71 µM in experiment [4].

Take `O=C(c1cccnc1)C1CCN([C@@H]2Cc3ccccc3C[C@H]2O)CC1` (racemic): the Ratio Ki stood at 130 with PC-12 [1] and 540 in the experiment on PC-12 [2]. The Ki was 12.9 µM in experiment [5] and 3.03 µM in experiment [4].

For `Cc1ccc(C(=O)C2CCN([C@@H]3Cc4ccccc4C[C@H]3O)CC2)cn1` (racemic), the Ki stood at 2.12 µM in experiment [5] and 3.77 µM in experiment [4].

As to `COc1ccc(C(=O)C2CCN([C@@H]3Cc4ccccc4C[C@H]3O)CC2)cn1` (racemic), the Ki in experiment [5] stood at 0.986 µM; in experiment [3], 0.00836 µM; in experiment [4], 2.57 µM.

Regarding `COc1cccnc1C(=O)C1CCN([C@@H]2Cc3ccccc3C[C@H]2O)CC1` (racemic), the Ratio Ki came to 13 in the experiment on PC-12 [1] and 170 in the experiment on PC-12 [2]. Further, the Ki worked out at 21 µM in experiment [5] and 1.56 µM in experiment [4].

In experiment [3] (pc-12), `Nc1ccc(C(=O)C2CCN([C@@H]3Cc4ccccc4C[C@H]3O)CC2)cc1` (racemic) had a Ki of 0.00168 µM.

For the molecule `O=C(c1ccc(F)cc1)C1CCN([C@@H]2Cc3ccccc3C[C@H]2O)CC1` (relative stereo), in experiment [4], the Ki came to 0.251 µM.

As for `CNc1ccc(C(=O)C2CCN(C3Cc4ccccc4CC3O)CC2)cc1` (single isomer, unassigned; (+)), the Ratio Ki came out at 408 in the experiment with PC-12 [1] and 61.5 in the experiment on PC-12 [2]. In addition, the Ki in experiment [5] came out at 1.17 µM; in experiment [3], 0.019 µM; in experiment [4], 7.77 µM.
